The list is not random: actives were taken first. Their share in the collection is about 2%.
M1 antag – human CHRM1 antagonism; P11229; CHO-K1 hM1, Fluo-8 calcium fluorescence, ACh EC80 antagonist; inhibition, % at 3 µM; 1.3% of 360,000 active; AID 588852;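 active means percent inhibition above its own plate's cutoff, namely the mean of that plate's compound wells plus 3 SD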;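 further: peak over basal fluorescence ratio during 140 s after agonist addition; 0% = ACh EC80 plus DMSO and 100% = DMSO alone without agonist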
Target sequence (P11229 whole entry, looked up): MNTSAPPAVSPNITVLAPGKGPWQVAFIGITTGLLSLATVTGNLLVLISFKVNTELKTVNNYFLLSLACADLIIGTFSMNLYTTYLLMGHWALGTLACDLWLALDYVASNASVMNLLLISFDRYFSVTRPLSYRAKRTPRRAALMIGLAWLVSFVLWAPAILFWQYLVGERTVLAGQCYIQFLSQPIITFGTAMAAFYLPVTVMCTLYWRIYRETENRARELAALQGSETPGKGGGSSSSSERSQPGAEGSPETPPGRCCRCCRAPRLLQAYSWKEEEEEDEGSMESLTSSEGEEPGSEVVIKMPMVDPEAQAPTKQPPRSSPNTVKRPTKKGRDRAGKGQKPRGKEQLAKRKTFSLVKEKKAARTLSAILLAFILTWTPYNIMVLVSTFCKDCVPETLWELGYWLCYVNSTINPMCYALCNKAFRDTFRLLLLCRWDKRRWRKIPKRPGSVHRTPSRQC
M1 ag – activates human CHRM1 receptor | P11229 | CHO-K1 hM1, Fluo-8 calcium fluorescence, agonist mode; 0% DMSO, 100% acetylcholine EC100 | activation, % at 3 µM | 0.33% of 360,000 active;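 active means activation above the run's mean compound activation plus 3 SD, cut at about 16% in these data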;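 further: peak over basal fluorescence ratio within a 140 s kinetic read after compound addition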
M5 ag – agonists of human muscarinic M5 receptor (CHRM5); CHO-K1 hM5 cells, Fluo-8 calcium fluorescence; 0% DMSO wells, 100% maximal acetylcholine response; activation, % at 3 µM; 0.19% of 360,000 active; AID 624037;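 active means activation above the run's mean over test compounds plus 3 SD, cut at about 23% in these data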;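 further: signal is peak over basal fluorescence ratio across the kinetic read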
CHRM1 PAM – positive allosteric modulators of human M1 muscarinic receptor | CHO-K1 hM1, Fluo-8 calcium fluorescence, ACh EC20; 0% = ACh EC20, 100% = maximal ACh | activation, % at 3 µM | 0.088% of 360,000 active; in the data active means activation above about 19%, passing the limit was not always enough
CHRM5 antagonist – antagonists of human muscarinic M5 receptor (CHRM5); P08912; CHO-hM5 cells, Fluo-8 calcium fluorescence, ACh EC80; inhibition, % at 3 µM; 0.59% of 360,000 active; AID 624040;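 active means inhibition above a per-plate cutoff, the mean of that plate's test compounds plus 3 SD, cut at about 27% in these data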;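 further: 0% = acetylcholine EC80 with DMSO and 100% = DMSO without agonist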
M5 PAM – potentiates acetylcholine response at human M5 receptor; CHO-K1 hM5, Fluo-8 calcium, ACh EC20 PAM; 0% = ACh EC20, 100% = ACh EC100; activation, % at 3 µM; 0.3% of 360,000 active; AID 624038;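 active means activation above the run cutoff, the mean activation of all test compounds plus 3 SD, cut at about 18% in these data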
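System: CHO-K1 cell line with stable human muscarinic M5 receptor expression | Also added: EC20 acetylcholine as agonist stimulus | Compound: One concentration, 3 µM final (nominal) | Timing: Fluo-8 loading 80 min at 37 °C plus 30 min room temperature | Measured by: Fluo-8 calcium dye fluorescence, kinetic read | Read-out basis: % activation, ACh-normalized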
* hit, by the source's call; · = not tested or not shown; ! = repeats disagree.

SMILES	M1 antag	M1 ag	M5 ag	CHRM1 PAM	CHRM5 antagonist	M5 PAM
O=C(c1ccc(Br)o1)N1CCN(CCc2ccncc2)CC1	44*	-8	-8	-29	11	-5
COC(=O)c1ccc(CN2CCN(Cc3ccc(F)cc3)C(CCO)C2)cc1 (centres undefined)	16	-7	-4	-6	12	-3
O=C(Nc1cc(Sc2ccccn2)cc([N+](=O)[O-])c1)c1ccc([N+](=O)[O-])cc1	24*	2	-1	-16	-7	-4
CCOC(=O)C1CCCN(C(=O)COc2ccccc2O)C1 (centres undefined)	62*	74*	49*	-23	3	-29
CCC(=O)Nc1ccc2c(c1)nc(CCN1CCCCC1)n2C	2	-11	-2	-1	16	1
Cc1c(C(=O)NCc2ccccc2C(F)(F)F)sc(=O)n1Cc1ccccc1C#N	-12	-10	-1	3	1	-3
O=S(=O)(c1cccs1)N1CCCCC1	-7	-3	-1	2	3	1
COc1ccccc1OCCNC(=O)CNC(=O)c1ccc(C(C)(C)C)cc1	-5	-3	-4	10	10	6
CCCNC(=O)C1(C)CCCN(Cc2ccccc2F)C1 (centres undefined)	-7	-6	1	2	12	1
COC(=O)[C@@]12C[C@@H](CC(=O)N3CCOCC3)C(=O)N(Cc3cccc4ccccc34)C1=CCC(C)(C)C2	·	·	4	·	10	-6
Cc1c2cnn(CC(=O)NC3CCCC3)c(=O)c2c(C)n1Cc1ccccc1	-7	23*	4	9	20	-6
Cc1cn([C@H]2C[C@H](O)[C@@H](/C=C/C(=O)NCCC(c3ccccc3)c3ccccc3)O2)c(=O)[nH]c1=O	-13	-3	0	-7	4	-9
COc1ccc(CCNCC(C)c2ccccc2)cc1 (centres undefined)	35*	-9	-10	-20	7	-6
COc1ccc(NC(=O)COc2ccccc2C(=O)NCC(c2ccccc2)N(C)C)cc1Cl (centres undefined)	73*	-8	-6	-31	57*	-19
CC1CN(C(C)C)C(C)CC1OC(=O)c1ccccc1 (centres undefined)	19	-10	-25	-17	-4	-18
CC(O)(C#CCN1CCCCCC1)c1ccccc1 (centres undefined)	41*	-9	-6	-30	26	-16
CCOC(=O)CN1N=C(/C=C/c2ccccc2)CCC1=O	0	-3	28*	0	-5	2
COc1ccc(CNC(=O)C[C@@H]2C[C@H]3c4cc(NC(=O)NC5CCCC5)ccc4O[C@H]3[C@H](CO)O2)cc1	-13	-6	0	-2	-1	-3
CCOC(=O)Cc1csc(NC(=O)c2cc(-c3ccncc3)nc3ccccc23)n1	36*	-2	8	-15	10	-10
O=C(N/C(=C/c1cccc([N+](=O)[O-])c1)C(=O)N1CCCCC1)c1ccco1	2	-2	-3	1	32*	-10
CCOc1ccccc1-c1cncc(NC)n1	-22	-3	1	7	3	-2
OCC(C#CCN1CCCCC1)NCc1ccccc1 (centres undefined)	7	-8	-7	-5	-4	1
COc1cc(Cl)c(CNC[C@H]2O[C@@H](n3cnc4c(=O)[nH]c(N)nc43)[C@H](O)[C@@H]2O)c(Cl)c1O	-16	-5	0	-4	4	4
c1ccc(Oc2cccc(CN3CCCCC3)c2)cc1	46*	-13	-7	-32	11	-13
COc1ccc(NS(=O)(=O)c2cc(N)ccc2N2CCCC2)cc1	-18	-1	0	14	18	-7
SMILES	M1 antag	M1 ag	M5 ag	CHRM1 PAM	CHRM5 antagonist	M5 PAM
Brc1cccc(-c2nnc3n2CCCCC3)c1	-19	-5	-13	3	0	1
CCOc1ccc(C(=O)NC2CC3CCCC(C2)N3CC(C)C)cc1 (centres undefined)	40*	-6	-11	-14	8	-3
COCCNC(=O)C1CCCN(C(=O)c2nc3ccccc3s2)CC1 (centres undefined)	-22	-1	-1	12	-1	3
Cn1nc(CC(=O)Nc2ccc3c(c2)OCCO3)c2ccccc2c1=O	31*	2	6	-11	32*	-8
O=C(OCCN1C(=O)c2ccccc2C1=O)c1ccccc1	2	-1	-2	2	3	-2
O=C(CCCc1ccccc1)c1ccccc1	-5	-3	-2	4	-1	0
CCN(CC)C1CCN(C(=O)c2cc(COc3ccccc3SC)on2)C1 (centres undefined)	56*	1	-8	-17	0	1
CC(C)CNC(=O)NC1(C(F)(F)F)Oc2ccccc2O1	-5	-7	2	5	0	5
OCC1OC(n2cnc3c(NCc4ccco4)ncnc32)C(O)C1O (centres undefined)	-16	-1	0	6	4	2
Cc1c(Cl)c(=O)oc2cc(OCC(=O)NCc3cccs3)ccc12	-6	-9	1	9	-28	21*
C[C@@H]1Cn2cnc(C(=O)N[C@@H](C)c3ccccc3)c2C(=O)N1	-10	-1	1	4	6	-3
Cc1cccc(N2C(=O)CC(N3CCN(Cc4ccc5c(c4)OCO5)CC3)C2=O)c1 (centres undefined)	35*	-6	-3	-13	16	18*
CN(C)S(=O)(=O)c1cccc(NC(=O)c2ccc(S(=O)(=O)N3CCCCC3)cc2)c1	27*	-5	-3	-27	-2	-15
COc1ccc(NC(=O)CN(C)C(=O)CCC2CCCC2)cc1	0	-3	-1	8	30*	-8
C=C(C)C(=O)OCC(O)COc1ccc(C(C)(C)c2ccc(OCC(O)COC(=O)C(=C)C)cc2)cc1 (centres undefined)	0	4	12	-11	27*	-17
CN(CCOc1ccc(Cl)cc1)C(=O)c1cc(-c2ccco2)nc2ccccc12	38*	-1	2	-11	28*	-26
S=C(Nc1ccccc1)Nc1ccc(Cl)cn1	37*	-5	-2	-13	15	-15

Bioassay records deposited in PubChem by The Scripps Research Institute Molecular Screening Center.
